The values below come from ChEMBL document CHEMBL1142164, “Activities of naphthylisoquinoline alkaloids and synthetic analogs against Leishmania major” (Antimicrob Agents Chemother, 2007).

Data set [1] in a line: Cytotoxicity index, IC50 for J774.1 macrophages over IC50 for Leishmania major promastigotes. The following applies: mouse; for selectivity ratio: J774.1 macrophages, read-out: Ratio IC50. The procedure, abridged: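 Index is J774.1 IC50 divided by promastigote IC50, with both assays run in parallel. Promastigotes were incubated 24 h at 26°C with rising concentrations, and J774.1 cells 24 h at 37°C. Alamar Blue was then added. OD at 540/630 nm was read, and IC50 was interpolated linearly from the 48 h readings, with drug-free wells set as 100% growth.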

The subject of data set [2] is Leishmania major. Put plainly: Cytotoxicity against cloned virulent Leishmania major promastigotes MHOM/IL/81/FE/BN1 after 48 hrs. Type of data set: organism-based. A digest of the protocol: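 L. major promastigotes grown on blood agar at 26°C, 5% CO2, then washed in PBS and suspended at 1 × 10^8 cells/ml in complete Click RPMI 1640 (10% FCS, glutamine, HEPES pH 7.2, antibiotics, 2-mercaptoethanol), no phenol red. Exposed to increasing compound concentrations 24 h at 26°C, then Alamar Blue added. OD read 540/630 nm; 48 h OD versus untreated (100% growth) gave IC50 by linear interpolation. Duplicate wells, ≥2 experiments; DMSO ≤1% final.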

Data set [3] is filed under the species Mus musculus. Description: Cytotoxicity against J774.1 macrophages after 48 hrs. The following applies: J774.1, 48 h. The procedure, abridged: (§1)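 J774.1 cells, BALB/c peritoneal exudate cells (erythrocytes lysed in 10 mM NH4Cl), or BMDC (day-10 nonadherent cells from GM-CSF 200 U/ml cultures) were plated at 2 × 10^6 cells/ml in complete RPMI without phenol red. Cells were exposed to increasing concentrations for 24 h at 37°C in 5% CO2, then Alamar Blue was added. IC50 was taken by linear interpolation from the 48 h OD. Duplicate wells, at least two experiments.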

Data set [4] can be described thus: Cytotoxicity against BALB/c mouse bone-marrow derived dendritic cells by Alamar blue method. Type of data set: cell-based. Particulars: Dendritic cell. A digest of the protocol: as §1
For data set [5], the species on record is Mus musculus. Put plainly: Cytotoxicity against BALB/c mouse peritoneal macrophages by Alamar blue method. The data set is classed as functional. The procedure, abridged: as §1
A general note: Resazurin is reduced to fluorescent resorufin, in cell work by metabolically active cells.

Data set [6] relates to NIH3T3. Description: Cytotoxicity against mouse embryo NIH3T3 cells by Alamar blue method. Type of data set: cell-based. The procedure, abridged:
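NIH 3T3 fibroblasts were grown on gelatin and suspended at 2 × 10^6 cells/ml in DMEM. They were exposed to rising compound concentrations for 24 h at 37°C in 5% CO2, then Alamar Blue was added. IC50 was derived by linear interpolation of the 48 h OD. Duplicate wells per concentration; at least two experiments.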

A value given as a limit tells only on which side of the number the result lay.

One may read the IC50 as the concentration at which inhibition is half-maximal. A high value points to lower potency.

`COc1cc(OC)c2c(C)[n+](-c3ccccc3)c(C)cc2c1.[O-][Cl+3]([O-])([O-])[O-]`: the selectivity ratio in data set [1] amounted to 1.47. Also, the IC50 in data set [2] stood at 26.6 µM; in data set [3], 39.2 µM.

Take `COc1cc(OC)c2c(C)[n+](-c3ccccc3)c(C)cc2c1.[Cl-]`: the “Ratio IC50” value in data set [1] is on record as less than 1. In addition, the figures for the IC50 in data set [2] and in data set [3] were 47 µM and 43.7 µM, respectively.

Consider `COc1cc(OC)c2c(C)[n+](-c3cccc4ccccc34)c(C)cc2c1.[O-][Cl+3]([O-])([O-])[O-]`, for which the selectivity ratio in data set [1] came out at 3.48. Moreover, the IC50 stood at 2.91 µM in data set [2]; 27.4 µM in data set [4]; 10.2 µM in data set [3]; 15.5 µM in data set [5]; 15 µM in data set [6].

As for `COc1cc2c(c(OC)c1)C(C)=[N+](c1ccc(OC)c3c(OC)cc(C)cc13)[C@@H](C)C2` [ANCISANCISTROCLADINIUM A], in data set [1], the selectivity ratio was 6.48. Moreover, the IC50 in data set [2] came out at 4.9 µM; in data set [4], 36 µM; in data set [3], 31.8 µM; in data set [5], 41.7 µM.

Turning to `COc1cc2c(c(OC)c1-c1c(C)cc3cccc(OC)c3c1O)C(C)=N[C@@H](C)C2` [ANCISTROCLADIDINE], the IC50 in data set [2] and in data set [3] was greater than 100 µM each time.

Take `COc1cc2c(c(OC)c1)C(C)=[N+](c1ccc3cc(C)cc(OC)c3c1O)[C@@H](C)C2` [ANCISTROCLADINIUM B]: in data set [1], the selectivity ratio stood at 9.04. The IC50 in data set [2] worked out at 1.24 µM; in data set [4], 20.1 µM; in data set [3], 11.2 µM; in data set [5], 16.9 µM; in data set [6], 10.6 µM.

Turning to `COc1cc(OC)c(-c2ccc(OC)c3c(OC)cc(C)cc23)c2c1C(C)=N[C@@H](C)C2` [ANCISTROEALAINE A], the IC50 in data set [2] and in data set [3] was greater than 100 µM in each case.

For the compound `COc1c2c(cc(O)c1-c1c(C)cc3cccc(OC)c3c1O)C[C@H](C)N=C2C` [ANCISTROHEYNINE B], the selectivity ratio in data set [1] was less than 1. In addition, the IC50 in data set [2] is 33 µM; in data set [3], 29.9 µM.

Regarding `COc1cc(CO)c(-c2ccc3c(c2O)[C@@H](C)N[C@H](C)C3)c2cccc(O)c12` [DIONCOPELTINE A], the IC50 in data set [2] and in data set [3] was greater than 100 µM in each case.

As for `COc1ccc(-c2ccc3cc(C)nc(C)c3c2O)c2cc(C)cc(OC)c12` [DIONCOPHYLLEINE D], the IC50 in data set [2] and in data set [3] was greater than 100 µM in each case.

Compound `COc1cccc2c(-c3ccc4c(c3O)[C@@H](C)N[C@H](C)C4)c(C)cc(OC)c12` [DIONCOPHYLLINE A] had an IC50 in data set [2] of 47 µM. That is a double-digit micromolar value.

On to `COc1cc(C)c(-c2ccc(O)c3c2C[C@@H](C)N[C@@H]3C)c2cccc(O)c12` [DIONCOPHYLLINE C], for which the selectivity ratio in data set [1] is less than 1. Further, the half-inhibitory concentration (IC50) in data set [2] came to 36.5 µM; in data set [3] it was 32.8 µM.

As to `COc1cc(C)c(-c2ccc3cc(C)nc(C)c3c2O)c2cccc(O)c12` [ENT-DIONCOPHYLLEINE A], in data set [2], 32.3 µM corresponded to half-maximal inhibition (IC50).
